Only some compounds are listed: those with a hit (about 9.8% of all), similar ones and a draw of the others.
PMI activator: increases human mannose-6-phosphate isomerase activity. P34949. purified human PMI, coupled resazurin fluorescence, 20 min; active compounds read high; 1 = vehicle control, 0 substrate-free wells. activation factor at 20 µM. 190,000 tested, 0.005% active. AID 1214;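 active = activation factor of 2 or more at 20 µM, relative to plate controls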
Lmaj promast: Leishmania major promastigote growth inhibition | 200,000 tested, 9% active | inhibition, % at 10 µM | Leishmania major promastigotes, resazurin fluorescence viability; in the data active = inhibition above about 50%;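 note: promastigotes grown with compound for 44 hours at 28 °C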
PMI act satM6P: increases human PMI activity with near-saturating mannose 6-phosphate | 190,000 tested, 0.34% active | P34949 | activation factor at 20 µM | coupled PMI enzyme assay, resazurin fluorescence, 20 min; active compounds read high; 1 = untreated enzyme, 0 = substrate-free blank;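 active = activation factor of 2 or more at 20 µM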
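assay system = human phosphomannose isomerase with PGI, G6PDH, diaphorase coupling enzymes | quantity = 15 ng/mL PMI | incubation = enzyme reaction with compound 20 min at room temperature | medium = HEPES pH 7.4 buffer with MgCl2 and Tween-20 | compound dosing = one concentration, 20 µM, in 1% DMSO | measured by = Diaphorase-driven resazurin-to-resorufin fluorescence, excitation 544, emission 590 nm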
m-calpain inh: inhibitors of pig calpain II | inhibition, % at 16 µM | purified calpain II, fluorogenic peptide substrate, 30 min | 220,000 tested, 0.37% active;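 active = inhibition above about 50%, limit read from the data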
Rad51 HR inh: blocks human Rad51 in homologous recombination. Q06609. hRad51 DNA strand exchange, fluorescence dequenching. inhibition, % at 10 µM. 200,000 tested, 0.085% active. AID 1385;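 active = inhibition above 40% at the single screening dose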;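 note: 0% = DMSO control wells and 100% = blanks with heterologous ssDNA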
Target sequence (Q06609 whole entry, looked up): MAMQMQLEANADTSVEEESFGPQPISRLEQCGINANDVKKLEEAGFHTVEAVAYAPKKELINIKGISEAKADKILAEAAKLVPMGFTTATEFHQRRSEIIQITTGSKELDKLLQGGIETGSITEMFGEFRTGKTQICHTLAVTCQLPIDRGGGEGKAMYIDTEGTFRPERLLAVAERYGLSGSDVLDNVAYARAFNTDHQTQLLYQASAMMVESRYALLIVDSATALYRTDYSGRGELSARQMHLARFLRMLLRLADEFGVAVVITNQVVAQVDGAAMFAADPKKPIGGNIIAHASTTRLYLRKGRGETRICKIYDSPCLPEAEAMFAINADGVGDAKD
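Test system – preformed human Rad51 ssDNA filaments · Reagent – Donor/quencher-labelled 47-bp dsDNA substrate · Incubation – 37 °C 15-min filament assembly, 30-min compound preincubation, 15-min exchange · Signal – FRET fluorescence dequenching, excitation 485 nm, emission 520 nm · Read-out – percent inhibition from fluorescence, normalised to plate control and blank means · Benchmarks – plate control and blank wells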
WT yeast gro inh: growth inhibition of WT yeast, mitochondrial fusion screen | mitochondrial fusion phenotypic screen, WT strain | inhibition, % at 10 µM | 190,000 tested, 2.1% active; in the data active = inhibition above about 58%; tested in S. cerevisiae
* marks the source's active call; other numbers are inactive results.

Screening C/C(=C\C(=S)Nc1ccccc1)Nc1cccc2ccccc12 returned PMI activator 0.5, Lmaj promast 17, PMI act satM6P 0.4, m-calpain inh -102 and WT yeast gro inh 48.
For COCC(C)n1c(SCc2ccc(OC)c(F)c2)nc2ccccc2c1=O (stereo not drawn) the results were PMI activator 1, Lmaj promast 100*, PMI act satM6P 0.9, m-calpain inh -2, Rad51 HR inh -4 and WT yeast gro inh 74*.
Screening COc1ccc(NC2CC(=O)N(c3ccccc3)C2=O)cc1 (stereo not drawn) returned PMI activator 1, Lmaj promast -2, PMI act satM6P 1.1, m-calpain inh -25, Rad51 HR inh 4 and WT yeast gro inh -18.
CC(/C=N/NC(=O)NC1CCCCC1)=C\c1ccccc1 was read as PMI activator 0.8, Lmaj promast 6, PMI act satM6P 0.8, m-calpain inh 33, Rad51 HR inh 1 and WT yeast gro inh 43.
Cc1ccc(-n2cc(CNCCn3nc(C)cc3C)c(-c3ccc(F)cc3)n2)cc1 was read as PMI activator 0.9, Lmaj promast 63*, PMI act satM6P 0.9, m-calpain inh -26, Rad51 HR inh 5 and WT yeast gro inh 74.
Screening CCN(CC)CCNc1ccc2nnc(CCNS(=O)(=O)c3ccc(C)cc3)n2n1 returned PMI activator 1, Lmaj promast -6, PMI act satM6P 1, m-calpain inh -15, Rad51 HR inh 11 and WT yeast gro inh -7.
O=C(c1sc2cc(F)ccc2c1Cl)N1CCN(c2ccccc2)CC1 was read as PMI activator 0.9, Lmaj promast -2, PMI act satM6P 0.9, m-calpain inh 27, Rad51 HR inh 11 and WT yeast gro inh 65*.
For COc1ccccc1N1CCN(C(CNS(=O)(=O)c2cccs2)c2cccnc2)CC1 (stereo not drawn) the results were PMI activator 0.9, Lmaj promast 83*, PMI act satM6P 1, m-calpain inh 12, Rad51 HR inh -6 and WT yeast gro inh -7.
For CC(CCc1ccccc1)NC(=O)COC(=O)C1CCC(C(C)(C)C)CC1 (stereo not drawn) the results were PMI activator 0.8, Lmaj promast -6, PMI act satM6P 0.9, m-calpain inh 7, Rad51 HR inh -4 and WT yeast gro inh 48.
Screening Cc1ccc(S(=O)(=O)N(Cc2ccc(Cl)cc2)c2ccccc2C(=O)NCc2ccco2)cc1 returned PMI activator 0.8, Lmaj promast 58*, PMI act satM6P 0.8, m-calpain inh 9, Rad51 HR inh 3 and WT yeast gro inh 43.
Screening CCOc1ccc(CNC(=O)c2ccc(Sc3ccc(C)cc3)c(NC(C)=O)c2)cc1 returned PMI activator 0.9, Lmaj promast 94*, PMI act satM6P 0.9, m-calpain inh 25, Rad51 HR inh 6 and WT yeast gro inh 22.
For Cc1ccc(-c2c[n+](CC(=O)Nc3cc(=O)n(C)c(=O)n3C)c3n2CCC3)cc1 the results were PMI activator 0.9, Lmaj promast 14, PMI act satM6P 1, m-calpain inh -7, Rad51 HR inh 6 and WT yeast gro inh -3.
CCCC12CN3CCN(CC(C3)/C1=N\NC(=O)c1ccc(C(C)(C)C)cc1)C2 was read as PMI activator 0.8, Lmaj promast -5, PMI act satM6P 0.9, m-calpain inh 4, Rad51 HR inh 6 and WT yeast gro inh 98*.
For O=C(Cn1c(NCCCO)nc2ccccc21)c1ccco1 the results were PMI activator 1, Lmaj promast 2, PMI act satM6P 1, m-calpain inh -6, Rad51 HR inh -3 and WT yeast gro inh -6.
O=C(NCc1ccco1)C(=O)NCC1OCCN1C(=O)c1ccc(Cl)cc1 (stereo not drawn) was read as m-calpain inh -2 and Rad51 HR inh 3.
c1ccc2c(c1)[nH]c1c(NCC3CCCO3)ncnc12 (stereo not drawn) was read as PMI activator 0.9, Lmaj promast 86*, PMI act satM6P 0.9, m-calpain inh -70, Rad51 HR inh -2 and WT yeast gro inh -5.
Screening Cc1nc(-c2noc(-c3ccc(Cl)cc3)n2)c(C(F)(F)F)o1 returned m-calpain inh -4 and Rad51 HR inh 17.
`C=CCn1c(SC(C)C#N)nc2sc(CC)cc2c1=O` (stereo not drawn) gave PMI activator 1, Lmaj promast 2, PMI act satM6P 1, m-calpain inh -2, Rad51 HR inh 3 and WT yeast gro inh 2.
`COc1ccc(CC(=O)Nc2ccc3c(C)cc(=O)oc3c2)cc1OC` gave PMI activator 1, Lmaj promast 64*, PMI act satM6P 1.1, m-calpain inh -55, Rad51 HR inh -2 and WT yeast gro inh -8.
O=C(Nc1cccc(S(=O)(=O)N2CCCCC2)c1)Nc1ccc(Cl)cc1Cl was read as PMI activator 0.8, Lmaj promast 60*, PMI act satM6P 0.9, m-calpain inh -24 and WT yeast gro inh 82*.
For C=CCOC(=O)C1=C[C@@H](c2ccc(C(F)(F)F)cc2)[C@H](CCCO)[C@@H](OCC)O1 the results were PMI activator 0.8, Lmaj promast 2, PMI act satM6P 0.8, m-calpain inh 4, Rad51 HR inh -3 and WT yeast gro inh -5.
`O=C(NCc1cccnc1)c1sc2cc(Cl)ccc2c1Cl` gave PMI activator 1.1, Lmaj promast 82*, PMI act satM6P 1, m-calpain inh 15, Rad51 HR inh -4 and WT yeast gro inh 2.
O=C(CSc1nnc(NC(=O)c2ccco2)s1)Nc1ccc2c(c1)OCCO2 was read as PMI activator 1, Lmaj promast -11, PMI act satM6P 1, m-calpain inh -3, Rad51 HR inh -15 and WT yeast gro inh 3.
`O=[N+]([O-])c1ccc(NNC(=S)Nc2ccccc2)cc1` gave PMI activator 1, Lmaj promast 53*, PMI act satM6P 1.2, m-calpain inh 26 and WT yeast gro inh 35.
`Cc1ccc(SC(=O)c2c([N+](=O)[O-])c(C)nn2C)cc1` gave m-calpain inh 5 and Rad51 HR inh 16.
Screening CC1=C(C(N)=O)C(c2cccnc2)n2nc(-c3cccc(C)c3)nc2N1 (stereo not drawn) returned Lmaj promast 85*, m-calpain inh -2, Rad51 HR inh 0 and WT yeast gro inh -14.
`CCc1ccc(C(=O)COC(=O)CNC(=O)c2ccc(N3C(=O)c4ccccc4C3=O)cc2)cc1` gave PMI activator 1.2, Lmaj promast -5, PMI act satM6P 1.2, m-calpain inh 18, Rad51 HR inh 3 and WT yeast gro inh 14.
O=C(O)c1ccc(NC2=C/C(=N/S(=O)(=O)c3ccccc3)c3ccccc3C2=O)cc1 was read as PMI activator 1.7, Lmaj promast 100*, PMI act satM6P 1.3, m-calpain inh 26 and WT yeast gro inh 48.

Screens from PubChem BioAssay.
